Screening results deposited in PubChem by Johns Hopkins Ion Channel Center.
Hits are enriched below; roughly 3.5% of the tested compounds scored in any of these assays.
RGS4 inh – human RGS4 inhibition | HEK293 M3R/RGS4 inducible, Fluo-4 calcium flux; active compounds read high; triggered by carbachol at its EC20 | P49798 | AID 463165 | actives 0.45% (n = 310,000) | B-score at 10 µM;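 active means B-score, a plate-corrected calcium signal, over three deviations above library mean, with baseline fluorescence within five deviations of library mean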;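 further: RGS4 expression induced by doxycycline in cells with stable M3 receptor; B-score is computed from the integrated fluorescence ratio over baseline after carbachol; higher B-score means a larger calcium signal and so more RGS4 inhibition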
Target sequence (P49798 whole entry, looked up): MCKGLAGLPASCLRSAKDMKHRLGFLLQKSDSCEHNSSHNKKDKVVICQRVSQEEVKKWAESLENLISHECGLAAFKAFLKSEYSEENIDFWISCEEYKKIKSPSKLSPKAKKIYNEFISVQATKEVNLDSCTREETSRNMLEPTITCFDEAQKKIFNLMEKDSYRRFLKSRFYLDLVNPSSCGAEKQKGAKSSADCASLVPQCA
RGS4 pot – RGS4 potentiation or activation. HEK293 M3R/inducible RGS4, carbachol calcium flux Fluo4; active compounds read low. B-score at 10 µM. actives 0.92% (n = 310,000). AID 463111;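 active means B-score of the integrated calcium signal more than 4 SD below the library mean, with starting fluorescence not abnormally high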;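 further: negative B-score means reduced calcium response which marks RGS4 activation or potentiation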
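Reagent: ECmax carbachol challenge; Test system: M3R-expressing HEK293 line, RGS4 induced by doxycycline; Schedule: overnight RGS4 induction, 30 min dye load 37 °C, 20 min compound RT; Detection: calcium dye Fluo4 fluorescence; Read-out: Agonist-evoked peak-minus-minimum fluorescence over baseline, integrated ratio, B score.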
MrgX1 ag – activates human MrgX1 receptor signaling. MrgX1-HEK293 cells, Fluo-4 calcium fluorescence, agonist mode; active compounds read high. B-score at 10 µM. actives 0.44% (n = 310,000);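 active means calcium response B-score plate-corrected fluorescence ratio at least 3 library SD, with starting fluorescence B-score inside 5 SD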
Target sequence (Q96LB2 whole entry, looked up): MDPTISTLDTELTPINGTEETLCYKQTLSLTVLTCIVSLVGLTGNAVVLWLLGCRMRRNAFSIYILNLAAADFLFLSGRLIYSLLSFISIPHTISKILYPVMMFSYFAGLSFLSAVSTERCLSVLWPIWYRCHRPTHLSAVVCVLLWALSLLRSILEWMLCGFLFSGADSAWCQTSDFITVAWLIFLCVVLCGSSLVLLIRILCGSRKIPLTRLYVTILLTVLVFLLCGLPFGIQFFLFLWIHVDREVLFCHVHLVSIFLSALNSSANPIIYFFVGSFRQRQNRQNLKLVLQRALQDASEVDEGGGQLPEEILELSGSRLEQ
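Material: HEK293 cells stably expressing human MrgX1 receptor | Quantity: 15,000 cells per well | Times: Cells plated overnight, dye loaded 0.5 h 37 °C, 0.5 h room temperature | Measured by: Kinetic Fluo-4 NW fluorescence of intracellular calcium | Control set: Positive and negative controls per plate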
MrgX1 antag – antagonists of human MrgX1 receptor; B-score at 10 µM; actives 1.3% (n = 310,000); AID 588676; MRGX1-HEK293 calcium flux, Fluo-4, BAM8-22 antagonism; active compounds read low;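 active means calcium-response B-score plate-corrected more than 3 library SD below zero, starting fluorescence within 5 deviations, no agonist response on first addition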;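 further: peak minus trough fluorescence over baseline after final BAM8-22 challenge near maximal dose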
MrgX1 PAM – allosterically activates human MrgX1 receptor signaling; AID 588675; B-score at 10 µM; Q96LB2; actives 0.63% (n = 310,000); MrgX1-HEK293, Fluo-4 calcium flux, FDSS; active compounds read high;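 active means plate-corrected calcium response at least 3 library SD above typical, normal starting fluorescence, not activating the receptor alone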;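 further: compound read alongside a low EC10 to EC30 dose of BAM8-22 agonist; peak minus trough fluorescence over baseline measured at the second addition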
RGS4 block valid – validation of RGS4 inhibitors; shares compounds with RGS4 inh; HEK293 M3R/RGS4, carbachol calcium Fluo-4 fluorescence; carbachol added at its EC20; 0 = buffer wells, 100 = carbachol control; calcium response, % at 10 µM; actives 65% (n = 1,700);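 active means duplicate-averaged calcium response above the buffer-only control mean plus 5 SD of those controls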;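 further: integrated fluorescence ratio F max minus min over baseline F0; higher response in RGS4-induced cells means RGS4 inhibition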
M3R Ca ctr – checks RGS4 inhibitor effects in non-induced HEK293 M3R cells; shares compounds with RGS4 inh; carbachol calcium Fluo-4; submaximal (EC20) carbachol stimulus; buffer wells 0%, carbachol control wells 100%; activity (percent), % at 10 µM; actives 20% (n = 1,900); call rule not given here;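 further: RGS4 induction absent so cells express M3R without RGS4; higher means more calcium signal and flags a non-specific hit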
M3R basal Ca ctr – signal in non-induced cells without carbachol, RGS4 inhibitor counter-screen. AID 493001. calcium response (agonist-mode artifact), % at 10 µM. HEK293 M3R/RGS4 non-induced, Fluo-4 calcium, no carbachol; normalised: buffer wells 0%, carbachol wells 100%. shares compounds with RGS4 inh. actives 22% (n = 1,900);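 active means duplicate-averaged calcium rise in uninduced cells above buffer wells' mean plus 5 SD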
The depositor's hits bear a star; i = inactive; . = not tested or not shown.

SMILES	RGS4 inh	RGS4 pot	MrgX1 ag	MrgX1 antag	MrgX1 PAM	RGS4 block valid	M3R Ca ctr	M3R basal Ca ctr
Cc1cc(-n2c(C)cc(C(=O)COc3ccccc3[N+](=O)[O-])c2C)no1	5.1*	i	i	i	i	i	i	i
Cc1ccc(Nc2c(-c3ccc(C)o3)nc3cnccn23)cc1	i	i	i	i	i	i	i	i
O=C(c1ccco1)N1CCN(S(=O)(=O)c2c(Cl)cccc2Cl)CC1	i	i	i	i	i	.	.	.
O=C(C1CCN(S(=O)(=O)c2ccc(Br)s2)CC1)N1CCCCC1	i	i	i	i	i	.	.	.
NS(=O)(=O)c1ccc(CCNC(=O)C2CCCN2S(=O)(=O)c2cccc3nsnc23)cc1 (stereo not given)	i	i	i	i	i	.	.	.
COc1ccc(C)cc1NC(=S)NNC(=O)c1c(Br)cnn1C	i	i	i	i	i	.	.	.
Cc1cc2c(cc1S(=O)(=O)CCC(=O)Nc1cccc(C(F)(F)F)c1)OCC(=O)N2	i	i	i	i	i	.	.	.
CCOc1ccc(NCc2nnc(SCC(=O)Nc3cc(C)on3)n2-c2ccccc2OC)cc1	i	i	i	i	i	.	.	.
O=C(Nc1cc2cccc([N+](=O)[O-])c2oc1=O)c1cccs1	i	i	i	i	i	.	.	.
Cc1nc(SCC(=O)Nc2ccccc2Cl)oc1C	i	i	i	i	i	.	.	.
Cc1cccnc1Nc1nc(-c2ccc(O)cc2)cs1	i	i	i	i	i	.	.	.
COc1ccc(OCC(O)Cn2cnc(-c3ccc(Br)cc3)c2)cc1 (stereo not given)	i	i	i	i	i	.	.	.
CN(C)c1ccc(C(C[N+](=O)[O-])c2c(N)n(C)c(=O)n(C)c2=O)c(F)c1C#N (stereo not given)	22*	i	31*	i	i	62%*	i	i
Cc1[nH]n(-c2ccc(Cl)cc2)c(=O)c1C=Nc1ccc(S(=O)(=O)N2CCOCC2)cc1	6.3*	i	i	i	i	32%*	55%*	i
Nc1nc(CN2CCN(Cc3ccccc3)CC2)nc(Nc2ccc3c(c2)OCCO3)n1	i	i	i	i	i	.	.	.
O=C(Nc1nc(-c2ccc(Oc3ccccc3)cc2)cs1)C1=COCCO1	21*	i	i	i	i	32%*	42%*	i
CC1=NN(Cc2ccccc2)C(=O)C1C(c1ccncc1)C(C#N)C#N (stereo not given)	4.8*	i	i	i	i	7.5%*	i	i
CNc1ccccc1C(=O)OC(C)C(=O)Nc1ccc(Cl)cn1 (stereo not given)	i	i	i	i	i	.	.	.
COc1cc(/C=C(/C(=O)c2cccs2)c2nc3ccccc3[nH]2)cc(OC)c1O	22*	i	i	i	i	88%*	41%*	i
CCc1ccc(Nc2nc(N)nc(CSc3nc4ccccc4s3)n2)cc1	i	i	i	i	i	i	i	i
CCOC(=O)c1c(-c2ccccc2)nc2cc(C)ccn12	i	i	i	i	i	.	.	.
Cc1cccc(C(=O)NCCNc2nc3cc(C)c(C)cc3cc2C)c1	i	i	i	i	i	i	i	i
CCOC(=O)c1c(-c2ccccc2)oc2ccc(OCC)cc12	i	i	i	i	i	.	.	.
O=C1c2ccccc2NC(c2ccc(-c3cccc([N+](=O)[O-])c3)o2)N1O (stereo not given)	i	i	i	i	i	.	i	i
COc1ccc(-c2[nH]ncc2CN2CCN(C(=O)c3ccco3)CC2)cc1F	i	i	i	i	i	.	.	.
SMILES	RGS4 inh	RGS4 pot	MrgX1 ag	MrgX1 antag	MrgX1 PAM	RGS4 block valid	M3R Ca ctr	M3R basal Ca ctr
O=C(CN(Cc1ccccc1F)C(=O)c1csnn1)NCc1ccc2c(c1)OCO2	i	i	i	i	i	.	.	.
CCOC(=O)CNc1nnc(SCC(=O)OCC)[nH]c1=O	i	i	i	i	i	.	i	i
O=c1cc(C(F)(F)F)[nH]c(=S)n1-c1ccccc1	i	i	i	i	i	.	.	.
COc1ccc(-c2cc(-c3ccc(C)cc3)nc(SCc3nnc(-c4ccccc4)o3)c2C#N)cc1OC	i	i	i	i	i	.	.	.
O=C1C=CC(=O)N1c1ccc(O)cc1	14*	i	i	i	i	75%*	72%*	14%*
O=C(NCc1cccnc1)c1ccc(S(=O)(=O)N2CCCCCC2)cc1	i	i	i	i	i	.	.	.
OC(C#CCN1CCCCC1)(c1ccccc1)c1ccccc1	i	i	i	i	i	.	.	.
Clc1ccc(C2=Nn3c(nnc3-c3n[nH]c4c3CCC4)SC2)cc1	i	i	i	i	i	i	i	i
Cc1noc(/C=C/c2ccccn2)c1[N+](=O)[O-]	6.8*	i	i	i	i	27%*	30%*	i
COc1ccc(C(=O)c2sc(Nc3ccccc3F)nc2N)cc1	i	i	i	i	i	.	i	i
Cc1ccc(/C=C/C(=O)c2ccccc(=O)c2O)cc1C	11*	i	i	i	i	48%*	i	72%*
Cc1nn2c(-c3ccc(F)cc3)ccnc2c1Br	i	i	i	i	i	.	i	i
Cc1ccoc1C(=O)Nc1cccc2ccccc12	i	i	i	i	i	.	.	.
